Measured values reported in PMC6800648 (Cell chemical biology, 2019).
Square brackets hold non-standard residues; d marks the D form. Peptide text beside a SMILES is read from it. * marks the point of attachment. Benzoyl(4-tBu) = CC(C)(C)c1ccc(C(=O)*)cc1; Lys(Et2) = CCN(CC)CCCC[C@H](N)C(=O)O

Tests used:
CBX7 chromodomain [1] = settings: ref Stuckey et al., 2016a, 2016b; cited from earlier work
CBX7 chromodomain [2] = molecular target: T1, CBX7 chromodomain (Homo sapiens, UniProt O95931); test: Electrophoretic mobility shift assay; assay type: biochemical
T1 sequence (O95931 1-62): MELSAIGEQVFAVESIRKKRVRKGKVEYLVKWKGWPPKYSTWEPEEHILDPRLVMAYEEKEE
How it was run: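 Buffer: 25 mM Tris-HCl pH 7.4, 100 mM NaCl, 0.05% Tween-20, 2 mM DTT. Compound runs used 150 µM CBX7 with 100 nM FAM-DNA probe and 50 µM test compound (0.3% DMSO); protein-only runs used a three-fold CBX7 series. Binding 20 min on ice. Native 10% Tris-glycine gel at 100 V, 4°C, 90 min in the dark. FAM fluorescence imaged, then Coomassie-stained.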

Polycomb target genes = test: RT-qPCR mRNA expression in HEK293 cells; assay type: cell-based, human; settings: HEK293, 6 μM and 20 μM, 2 days
How it was run: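 HEK293 cells were treated with test compounds at 6 µM and 20 µM for 2 days. RNA was reverse-transcribed and Polycomb target transcripts were quantified by qPCR with ~100–150 bp amplicons.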

CBX7 chromodomain [3] = molecular target: T1, CBX7 chromodomain; test: Fluorescence polarization; assay type: biochemical
How it was run: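 Buffer: 25 mM Tris-HCl pH 7.4, 100 mM NaCl, 0.05% Tween-20, 2 mM DTT; 100 nM FAM-dsDNA or FAM-ANRIL-RNA; 0.2% DMSO; 30 min at RT. Compound titration: eight-point three-fold series from 100 µM with 30 µM CBX7 chromodomain. Ratio mode: CBX7 and test compound co-diluted at fixed 3:1 from 300 µM/100 µM. Polarisation normalised to a no-protein control; α fitted by the Stockton-Ehlert allosteric model.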

mESCs = test: CellTiter-Glo viability assay in mESCs; assay type: cell-based, mouse; settings: 48 hr
How it was run: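 Mouse ES cells, 5,000 per well, exposed in technical triplicate for 48 hr at 37°C to a ten-point three-fold dilution series prepared from 50 mM DMSO stocks (0.2% DMSO final). Media-only wells served as negative controls. After equilibrating at room temperature, CellTiter-Glo was added, with 2 min shaking and 10 min settling, then luminescence read.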

CBX7 = molecular target: T2, CBX7 (Mus musculus, UniProt Q8VDS3); test: Polycomb in-vivo Assay; assay type: cell-based
T2 sequence (Q8VDS3 2-69 limits assumed): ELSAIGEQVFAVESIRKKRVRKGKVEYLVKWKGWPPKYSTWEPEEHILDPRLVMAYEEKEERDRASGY

CBX7 and RING1B = molecular target: T3, CBX7 and RING1B (Mus musculus, UniProt Q8VDS3); test: ChIP-qPCR / ChIP-seq in mESCs; assay type: cell-based; settings: 4 hours, 20 μM
T3 sequence (Q8VDS3 1-158): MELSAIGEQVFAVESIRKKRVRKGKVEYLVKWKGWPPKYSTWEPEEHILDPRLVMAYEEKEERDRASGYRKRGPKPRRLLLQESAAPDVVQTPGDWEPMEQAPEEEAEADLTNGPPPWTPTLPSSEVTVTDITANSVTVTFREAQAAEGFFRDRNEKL
T3 sequence (Q9CQJ4 2-336 partner limits assumed): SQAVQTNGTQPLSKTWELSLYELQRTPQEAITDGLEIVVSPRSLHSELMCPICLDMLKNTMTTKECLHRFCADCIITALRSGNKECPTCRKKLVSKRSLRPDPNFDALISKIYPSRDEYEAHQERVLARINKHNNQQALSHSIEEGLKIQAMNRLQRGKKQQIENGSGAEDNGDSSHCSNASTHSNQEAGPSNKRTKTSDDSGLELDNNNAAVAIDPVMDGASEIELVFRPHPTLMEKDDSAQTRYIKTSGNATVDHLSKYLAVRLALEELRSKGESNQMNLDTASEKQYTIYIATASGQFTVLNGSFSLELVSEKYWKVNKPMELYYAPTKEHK

binding to CBX7 by Coomassie stain (higher molecular weight band shifts) (CBX7 chromodomain [2]; EMSA gel): showed binding to CBX7 | effect on FAM-dsDNA binding to CBX7 (CBX7 chromodomain [2]; EMSA, 150 mM CBX7 and 100 nM FAM-dsDNA probe, 1:3 ratio of compound to CBX7): did not have any effect | enhancement in CBX7 affinity for FAM-dsDNA (CBX7 chromodomain [3]; 1:3 ratio of compound to protein titration): negligible enhancement | allosteric modulator class of oligonucleotide binding (CBX7 chromodomain [3]; FP data fit to the Stockton/Ehlert allosteric binding model): silent allosteric modulator (SAM) | α (factor of enhancement of CBX7 affinity for the DNA probe) (CBX7 chromodomain [3]; Stockton/Ehlert allosteric binding model, 1:3 compound to CBX7, 100 nM FAM-dsDNA): 1.5 | EC50 (CBX7): 41.7 ± 2.24 µM | CBX7 and RING1B binding at PRC1 target TSSs (CBX7 and RING1B): more limited impact
SMILES: CCN(CC)CCCC[C@H](NC(=O)[C@H](CC(C)C)NC(=O)[C@H](C)NC(=O)[C@H](Cc1ccccc1)NC(=O)c1ccc(C(C)(C)C)cc1)C(=O)N[C@@H](CO)C(=O)OC [UNC3866, methyl N^2-(4-(tert-butyl)benzoyl)-L-phenylalanyl-L-alanyl-L-leucyl-N^6,N^6-diethyl-L-lysyl-L-serinate] ({Benzoyl(4-tBu)}-FAL[Lys(Et2)]S-OMe)
fold more potent than fragments of the endogenous H3K27me3 peptide (CBX7 chromodomain [1]): > 100 fold | effect on transcription of Polycomb target genes (Polycomb target genes): either no or a mild effect | mESC viability upon compound treatment (mESCs): non-toxic
